# Measured values as given in ChEMBL document CHEMBL1156068, “Synthesis, pharmacological and antiviral activity of 1,3-thiazepine derivatives” (Eur J Med Chem, 2009).
# pEC50: −log10 of the molar value. Calls of active or inactive are those of the source. The calls are words filed in the database; no cut-off is given here.
# Key:
# Mus musculus [1] = species on record: Mus musculus; test: Decrease in body temperature in normothermic Swiss albino mouse within 60 to 120 mins; format: ADME, organism-based; details: in vivo
# [2] = system: Vesicular stomatitis virus; test: Antiviral activity against Vesicular stomatitis virus infected in african green monkey Vero76 cells after 2 days by plaque reduction assay; format: functional, organism-based; details: Vero 76
# [3] = system: Respiratory syncytial virus; test: Antiviral activity against Respiratory syncytial virus infected in african green monkey Vero76 cells after 5 days by plaque reduction assay; format: functional, organism-based; details: Vero 76
# In short: (§1)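 Vero 76 monolayers (2×10^5 cells/well, overnight) infected to give 50–100 PFU/well. Unadsorbed virus removed, then DMEM with 1% FCS, 0.75% methylcellulose and serial compound dilutions added. Incubated at 37 °C for 3 days (CVB-2, HSV-1) or 5 days (RSV). Fixed and stained with 50% ethanol/0.8% crystal violet in PBS; plaques counted.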
# [4] = system: Mammalian orthoreovirus 1; test: Antiviral activity against Reo virus type-1 infected in BHK-21 cells assessed as protection against virus induced cytopathogenicity after 3 to 4 days by MTT assay; format: functional, organism-based
# In short: (§2)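 Monolayers were grown overnight at 37 °C, 5% CO2: MDBK at 3×10^4 cells/well, BHK at 5×10^4 cells/well. Cells infected at m.o.i. 0.01. After 1 h, serial compound dilutions added in MEM with 1% FCS. Viability read by MTT after 3–4 days at 37 °C. EC50 is the concentration giving 50% protection from cytopathogenicity.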
# Mus musculus [5] = test: Effect on motor coordination in Swiss albino mouse at 200 mg/kg, ip by rotarod test; format: ADME, organism-based; parameters: dose 200 mg/kg, route intraperitoneal; details: in vivo
# [6] = system: Human immunodeficiency virus 1; test: Antiviral activity against wild type HIV1 3B infected in human MT4 cells assessed as protection against virus induced cytopathogenicity after 4 days by MTT assay; format: functional, organism-based; details: Human immunodeficiency virus 1, 3B, MT4, 96 h
# In short: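 MT-4 cells (1×10^4/well) in RPMI with serial compound dilutions were infected with HIV-1 (100 CCID50; m.o.i. 0.01). After 4 days, viability was measured by MTT. EC50 is the concentration giving 50% protection from virus-induced cytopathogenicity. Compounds were prepared as 100 mM DMSO stocks diluted in medium.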
# Mus musculus [7] = test: Effect on pentylenetetrazole-induced clonic seizures in Swiss albino mouse at 200 mg/kg, ip; format: functional, organism-based; parameters: dose 200 mg/kg
# In short: (§3)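 Mice pretreated i.p. with compound (200 mg kg-1, 0.5% methylcellulose suspension, 60 min), then pentylenetetrazole 110 mg kg-1 s.c. Scored as number of mice with clonic seizures, tonic convulsions, and deaths. Chi-square test with Yates correction.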
# Mus musculus [8] = test: Antinociceptive activity in Swiss albino mouse assessed as protection against acetic acid-induced abdominal constriction at 200 mg/kg, ip measured for 10 mins by writhing test; format: functional, organism-based; parameters: dose 200 mg/kg; details: Abdomen
# [9] = system: Bovine viral diarrhea virus 1; test: Antiviral activity against Bovine viral diarrhea virus infected in MDBK cells assessed as protection against virus induced cytopathogenicity after 3 to 4 days by MTT assay; format: functional, organism-based; in short: as §2
# Vaccinia virus = test: Antiviral activity against Vaccinia virus infected in african green monkey Vero76 cells after 3 days by plaque reduction assay; format: functional, organism-based; details: Orthopoxvirus vaccinia; Vero 76
# Mus musculus [10] = test: Effect on pentylenetetrazole-induced tonic convulsion in Swiss albino mouse at 200 mg/kg, ip; format: functional, organism-based; parameters: dose 200 mg/kg; in short: as §3
# Mus musculus [11] = test: Depression of spontaneous locomotor activity in Swiss albino mouse at 0.05 times LD50, ip dose measured for 30 mins; format: functional, organism-based
# In short: (§4)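 Spontaneous locomotion of single male Albino Swiss mice recorded in photoresistor actometers for 30 min. Compound given i.p. at 0.05 or 0.1 LD50 as 0.5% methylcellulose suspension 60 min before test. Vehicle controls. Student's t-test.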
# Coxsackievirus B2 = test: Antiviral activity against Coxsackie virus B2 infected in african green monkey Vero76 cells after 3 days by plaque reduction assay; format: functional, organism-based; details: Vero 76; in short: as §1
# Human alphaherpesvirus 1 = test: Antiviral activity against HSV1 infected in african green monkey Vero76 cells after 3 days by plaque reduction assay; format: functional, organism-based; details: Vero 76; in short: as §1
# Mus musculus [12] = test: Acute toxicity in ip dosed Swiss albino mouse assessed as mortality within 48 hrs; format: organism-based; details: in vivo
# In short: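 Male Albino Swiss mice (18–30 g) received compound i.p. as a suspension in 0.5% aqueous methylcellulose, 10 mL kg-1. LD50 was calculated by the Litchfield–Wilcoxon method from mortality within 48 h.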
# Mus musculus [13] = test: Decrease in 5-hydroxytryptophan-induced head twitch in Swiss albino mouse at 200 mg/kg, ip measured for 6 two mins interval; format: functional, organism-based; parameters: dose 200 mg/kg
# Mus musculus [14] = test: Depression of spontaneous locomotor activity in Swiss albino mouse at 0.1 times LD50, ip dose measured for 30 mins; format: functional, organism-based; in short: as §4
# Mus musculus [15] = species on record: Mus musculus; test: Decrease in body temperature in normothermic Swiss albino mouse within 30 to 90 mins; format: ADME, organism-based; details: in vivo
# [16] = Cytotoxicity against human MT4 cells assessed as reduction of cell viability after 96 hrs by MTT assay; format: cell-based
# In short: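 Exponentially growing, mock-infected MT-4 cells were seeded at 1×10^5 cells mL-1 in RPMI-1640 with 10% FCS and penicillin/streptomycin, with serial compound dilutions. Incubated 96 h at 37 °C, 5% CO2, then viability read by MTT. CC50 is the concentration reducing viability by 50%.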
# Mus musculus [17] = test: Effect on motor coordination in Swiss albino mouse at 200 mg/kg, ip by chimney test; format: ADME, organism-based; parameters: dose 200 mg/kg, route intraperitoneal; details: in vivo
# Poliovirus 1 = test: Antiviral activity against Poliovirus type 1 Sabin infected in african green monkey Vero76 cells after 2 days by plaque reduction assay; format: functional, cell-based; details: Vero 76
# Yellow fever virus = test: Antiviral activity against Yellow fever virus infected in BHK-21 cells assessed as protection against virus induced cytopathogenicity after 3 to 4 days by MTT assay; format: functional, organism-based
# In short: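 BHK cells were seeded at 5 × 10^4 per well and grown overnight to monolayers, then infected at m.o.i. 0.01 in serum-free medium. One hour later, MEM Earle's with 1% FCS (final) and serial compound dilutions were added. After 3–4 days at 37 °C, viability was read by MTT. EC50 is the concentration giving 50% protection from virus-induced cytopathogenicity.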
# Mus musculus [18] = test: Effect on amphetamine-induced hyperactivity in Swiss albino mouse at 5 mg/kg, sc administered 30 mins before amphetamine challenge; format: functional, organism-based; parameters: dose 5 mg/kg
# In short: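 Mice received compound i.p. (0.1 LD50, 0.5% methylcellulose suspension) 60 min before test. Amphetamine 5 mg kg-1 s.c. was given 30 min before test. Locomotion of single male Albino Swiss mice recorded in photoresistor actometers for 30 min. Vehicle controls. Student's t-test.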
Structure (SMILES),Activity [2],Activity [3],Activity [4],pEC50 [6],Activity [9],Activity (Vaccinia virus),Activity (Coxsackievirus B2),Activity (Human alphaherpesvirus 1),CC50 at 96 h [16],Activity (Poliovirus 1),Activity (Yellow fever virus),also measured
CC(C)C12C=CC(C)(CC1)C1C(=O)N(N3CCCCS/C3=N\c3ccc(Cl)c(Cl)c3)C(=O)C12 (stereo not drawn),inactive,inactive,inactive,< 4.00,inactive,inactive,inactive,inactive,> 100 µM,inactive,inactive,Activity (Mus musculus [1]): Toxic; Activity (Mus musculus [5]): Non-toxic; Activity (Mus musculus [7]): inactive; Activity (Mus musculus [8]): inactive; Activity (Mus musculus [10]): inactive; Activity (Mus musculus [11]): inactive; Activity (Mus musculus [12]): Active; Activity (Mus musculus [13]): Active; Activity (Mus musculus [14]): Active; Activity (Mus musculus [15]): Toxic; Activity (Mus musculus [17]): Non-toxic; Activity (Mus musculus [18]): inactive
CC1=CC2C(C(C)C)CC1C1C(=O)N(N3CCCCS/C3=N\c3ccc(C)cc3)C(=O)C21 (stereo not drawn),inactive,inactive,inactive,,inactive,inactive,inactive,inactive,,inactive,inactive,Activity (Mus musculus [1]): Toxic; Activity (Mus musculus [5]): Non-toxic; Activity (Mus musculus [7]): inactive; Activity (Mus musculus [8]): inactive; Activity (Mus musculus [10]): inactive; Activity (Mus musculus [11]): inactive; Activity (Mus musculus [12]): Active; Activity (Mus musculus [13]): inactive; Activity (Mus musculus [14]): Active; Activity (Mus musculus [15]): Toxic; Activity (Mus musculus [17]): Non-toxic; Activity (Mus musculus [18]): inactive
CC(C)C12C=CC(C)(CC1)C1C(=O)N(NC(=S)Nc3ccc(I)cc3)C(=O)C12 (stereo not drawn),inactive,inactive,inactive,< 4.00,inactive,inactive,inactive,inactive,> 100 µM,inactive,inactive,
CC(C)C12C=CC(C)(CC1)C1C(=O)N(NC(=S)Nc3ccc(Cl)c(Cl)c3)C(=O)C12 (stereo not drawn),inactive,inactive,inactive,< 4.23,inactive,inactive,inactive,inactive,59 µM,inactive,inactive,
CC1=CC2C(C(C)C)CC1C1C(=O)N(N3CCCCS/C3=N\c3ccc(F)cc3)C(=O)C21 (stereo not drawn),inactive,inactive,inactive,< 4.31,inactive,inactive,inactive,inactive,49 µM,inactive,inactive,
CC1=CC2C(C(C)C)CC1C1C(=O)N(N3CCCCS/C3=N\Cc3ccccc3)C(=O)C21 (stereo not drawn),inactive,inactive,inactive,< 4.33,inactive,inactive,inactive,inactive,47 µM,inactive,inactive,
CC(C)C12C=CC(C)(CC1)C1C(=O)N(N3CCCCS/C3=N\c3ccc(Cl)cc3)C(=O)C12 (stereo not drawn),inactive,inactive,inactive,< 4.49,inactive,inactive,inactive,inactive,32 µM,inactive,inactive,
CC1=CC2C(C(C)C)CC1C1C(=O)N(N3CCCCS/C3=N\c3ccc(Cl)cc3)C(=O)C21 (stereo not drawn),inactive,inactive,inactive,< 4.52,inactive,inactive,inactive,inactive,30 µM,inactive,inactive,
C=CCNC(=S)NN1C(=O)C2C3CC(C(C)C)C(C=C3C)C2C1=O (stereo not drawn),inactive,inactive,inactive,< 4.00,inactive,inactive,inactive,inactive,> 100 µM,inactive,inactive,
CC(C)C12C=CC(C)(CC1)C1C(=O)N(N3CCCCS/C3=N\c3ccc(F)cc3)C(=O)C12 (stereo not drawn),inactive,inactive,inactive,< 4.07,inactive,inactive,inactive,inactive,86 µM,inactive,inactive,
CC(C)C12C=CC(C)(CC1)C1C(=O)N(N3CCCCS/C3=N\Cc3ccccc3)C(=O)C12 (stereo not drawn),inactive,inactive,inactive,< 4.00,inactive,inactive,inactive,inactive,> 100 µM,inactive,inactive,
